Experimental data: ChEMBL document CHEMBL3865847, “The synthesis and biological evaluation of alkyl and benzyl naphthyridinium analogs of eupolauridine as potential antimicrobial and cytotoxic agents” (Bioorg Med Chem, 2016)
≈ marks a conversion by molar mass, not a printed value.

Tests used:
Candida albicans = assay: Antimicrobial activity against Candida albicans B311; assay type: functional
Outline: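 Cultured in Sabouraud dextrose broth 24 h, counted by hemocytometer, diluted to 10,000 CFU/mL. Added to serially diluted samples in 96-well plates, top final concentration 50 µg/mL (≤2.5% DMSO), incubated 37 °C. Growth by A630. MIC is the lowest concentration giving 80% inhibition against controls; IC50 from concentration versus % growth plots.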

Cryptococcus neoformans = assay: Antimicrobial activity against Cryptococcus neoformans ATCC 52657; assay type: functional
Outline: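 Grown in mycophil broth 72 h, hemocytometer-counted, diluted to 200,000 CFU/mL. Exposed to diluted samples in 96-well plates, maximum final 50 µg/mL (DMSO up to 2.5%), incubated 30 °C. A630 readout. MIC is the lowest concentration inhibiting 80% of growth versus controls; IC50 read from concentration versus % growth graphs.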

Aspergillus fumigatus = assay: Antimicrobial activity against Aspergillus fumigatus ATCC 26934; assay type: functional
Outline: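 Aspergillus fumigatus spores released by scraping a slant, used on assay day, in mycophil broth. Broth microdilution in 96-well plates, highest final DMSO 2.5%, incubated at 30 °C. Growth read as absorbance at 630 nm versus controls. MIC is the lowest tested concentration giving 80% growth inhibition; IC50 (50% inhibition) comes from concentration versus % growth plots.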

Staphylococcus aureus [1] = assay: Antimicrobial activity against Staphylococcus aureus ATCC 6538; assay type: functional
Outline: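 Staphylococcus aureus grown 24 h in Eugon broth, diluted 1:50 in broth, added to serially diluted samples in 96-well plates (highest final DMSO 2.5%), incubated at 37 °C. Growth measured at 630 nm versus controls. MIC is the lowest concentration inhibiting 80% of growth; IC50 (50% inhibition) comes from concentration versus % growth plots.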

Staphylococcus aureus [2] = assay: Antimicrobial activity against methicillin-resistant Staphylococcus aureus; assay type: functional
Outline: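 MRSA precultured 24 h, diluted 1:50 in broth, added to serially diluted samples in 96-well plates (highest final DMSO 2.5%), incubated at 37 °C. Growth measured as absorbance at 630 nm versus controls. MIC is the lowest concentration giving 80% inhibition; IC50 (50% inhibition) is read from concentration versus % growth plots.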

Pseudomonas aeruginosa = assay: Antimicrobial activity against Pseudomonas aeruginosa ATCC 15442; assay type: functional
Outline: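 Pseudomonas grown 24 h in trypticase soy broth, diluted 1:50. Combined with diluted samples in 96-well plates, top final concentration 50 µg/mL (≤2.5% DMSO), 37 °C incubation. Growth read at 630 nm. MIC is the lowest tested concentration inhibiting 80% of growth versus controls; IC50 from concentration versus % growth graphs.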

[3] = tested on: Mycobacterium intracellulare; assay: Antimicrobial activity against Mycobacterium intracellulare ATCC 23068; assay type: functional
Outline: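 Mycobacterium grown 72 h in Middlebrook medium with OADC supplement, diluted 1:30 in broth. Incubated at 37 °C with diluted samples in 96-well plates, highest final 50 µg/mL, DMSO at most 2.5%. Absorbance at 630 nm. MIC = lowest concentration with 80% growth inhibition relative to controls; IC50 from concentration versus % growth plots.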

[4] = Cytotoxicity against human SK-MEL cells assessed as cell growth inhibition after 48 hrs by neutral red dye based assay; assay type: functional
Outline: (§1)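 Cells kept in RPMI-1640 with 10% bovine serum and 60 µg/mL amikacin, 37 °C, 5% CO2. Seeded at 25,000 cells/well, left 24 h to adhere. Samples diluted in RPMI added, highest final concentration 10 µg/mL. Growth measured by neutral red uptake after 48 h exposure.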

[5] = Cytotoxicity against human KB cells assessed as cell growth inhibition after 48 hrs by neutral red dye based assay; assay type: functional; outline: as §1
[6] = Cytotoxicity against human BT549 cells assessed as cell growth inhibition after 48 hrs by neutral red dye based assay; assay type: functional; conditions: BT-549, 48 h; outline: as §1
[7] = Cytotoxicity against human SKOV3 cells assessed as cell growth inhibition after 48 hrs by neutral red dye based assay; assay type: functional; conditions: SK-OV-3, 48 h; outline: as §1
[8] = Cytotoxicity against African green monkey Vero cells assessed as cell growth inhibition after 48 hrs by neutral red dye based assay; assay type: toxicity, Chlorocebus sabaeus; outline: as §1
[9] = Inhibition of Candida albicans DNA topoisomerase 1 using pHOT1 as substrate after 30 mins by agarose gel electrophoresis
Outline: (§2)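 Relaxation of supercoiled to relaxed DNA by TopoI measured with a commercial TopoI drug kit following kit protocol. IC50 calculated from dose-response curves of % inhibition versus concentration.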

DNA topoisomerase 1 = target: T1, DNA topoisomerase 1 (Homo sapiens, UniProt P11387); assay: Inhibition of human DNA topoisomerase 1 using pHOT1 as substrate after 30 mins by agarose gel electrophoresis; outline: as §2
T1 sequence (P11387 whole entry): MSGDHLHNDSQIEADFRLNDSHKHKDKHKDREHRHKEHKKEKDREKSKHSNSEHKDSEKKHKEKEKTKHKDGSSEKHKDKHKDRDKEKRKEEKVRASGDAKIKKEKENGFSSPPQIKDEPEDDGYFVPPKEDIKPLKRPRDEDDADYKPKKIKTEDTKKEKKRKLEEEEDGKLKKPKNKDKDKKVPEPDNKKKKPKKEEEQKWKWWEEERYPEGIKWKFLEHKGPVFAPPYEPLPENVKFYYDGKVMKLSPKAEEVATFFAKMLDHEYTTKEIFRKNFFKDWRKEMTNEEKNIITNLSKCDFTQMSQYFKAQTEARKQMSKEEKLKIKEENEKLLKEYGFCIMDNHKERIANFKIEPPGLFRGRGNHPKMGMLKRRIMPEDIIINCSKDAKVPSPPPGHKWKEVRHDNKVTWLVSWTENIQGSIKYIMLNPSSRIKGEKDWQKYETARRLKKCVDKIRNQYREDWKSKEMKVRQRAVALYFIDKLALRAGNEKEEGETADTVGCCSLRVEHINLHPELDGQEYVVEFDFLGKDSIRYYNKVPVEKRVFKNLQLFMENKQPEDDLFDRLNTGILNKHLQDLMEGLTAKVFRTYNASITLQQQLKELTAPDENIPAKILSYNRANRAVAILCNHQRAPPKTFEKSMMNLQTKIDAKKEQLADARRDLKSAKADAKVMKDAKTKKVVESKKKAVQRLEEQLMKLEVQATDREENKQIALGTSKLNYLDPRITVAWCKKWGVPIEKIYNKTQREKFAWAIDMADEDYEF

Plasmodium falciparum = assay: Antimalarial activity against Plasmodium falciparum D6 infected in RBC after 48 hrs by lactate dehydrogenase assay; assay type: functional; conditions: D6, 48 h
Outline: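 Parasites grown in A+ human erythrocytes in RPMI 1640 with 10% A+ human serum, 25 mM HEPES, 27 mM bicarbonate, 60 µg/mL amikacin, 37 °C under 90% N2/5% O2/5% CO2. Infected cells exposed 48 h in microtiter wells, highest concentration 4.8 µg/mL. Growth read by Malstat reagent (parasite LDH) with nitro blue tetrazolium reduction, absorbance 630 nm.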

[10] = Selectivity index, ratio of IC50 for human DNA topoisomerase 1 to IC50 for Candida albicans DNA topoisomerase 1

Compound	MIC80 (Candida albicans) [µg/mL]	MIC80 (Cryptococcus neoformans) [µg/mL]	MIC80 (Aspergillus fumigatus) [µg/mL]	IC50 (Candida albicans) [µg/mL]	IC50 (Cryptococcus neoformans) [µg/mL]	IC50 (Staphylococcus aureus [1]) [µg/mL]	IC50 (Staphylococcus aureus [2]) [µg/mL]	IC50 (Pseudomonas aeruginosa) [µg/mL]	MIC80 [3] [µg/mL]	IC50 [4] [µg/mL]	IC50 [5] [µg/mL]	IC50 [6] [µg/mL]	IC50 [7] [µg/mL]	IC50 at 48 h [8] [µg/mL]	IC50 [9] [µg/mL]	IC50 (DNA topoisomerase 1) [µM]	IC50 (Plasmodium falciparum) [µg/mL]	Ratio IC50 [10]
C[C@@H]1[C@H](O)[C@@H](C)/C=C/C=C/C=C/C=C/C=C/C=C/C=C/[C@H](O[C@@H]2O[C@H](C)[C@@H](O)[C@H](N)[C@@H]2O)C[C@@H]2O[C@](O)(C[C@@H](O)C[C@@H](O)[C@H](O)CC[C@@H](O)C[C@@H](O)CC(=O)O[C@H]1C)C[C@H](O)[C@H]2C(=O)O [AMPHOTERICIN B]	0.156 (≈ 0.169 µM)	0.078 (≈ 0.0844 µM)	1.25 (≈ 1.35 µM)	–	–	–	–	–	–	–	–	–	–	–	–	–	–	–
CC[n+]1c2c3c(nc(-c4ccccc4)cc3c3ccccc31)-c1ccccc1-2.[Br-]	0.098	0.39	–	0.04	0.17	2	2	2	10	1.3	6.5	8	4	7.8	< 6	< 13.7	–	–
FC(F)(F)c1ccc(C[n+]2ccc3ccnc4c3c2-c2ccccc2-4)cc1.[Br-]	12.5	3.12	–	6.5	0.57	30	–	27	50	0.78	0.54	0.79	0.08	6.4	30	69.9	0.0085	0.97
c1ccc2c(c1)-c1nccc3ccnc-2c13 [EUPOLAURIDINE]	12.5 (≈ 61.2 µM)	25 (≈ 122 µM)	2 (≈ 9.79 µM)	5.25 (≈ 25.7 µM)	4.8 (≈ 23.5 µM)	–	–	5 (≈ 24.5 µM)	–	–	–	–	> 10	> 10	6.5 (≈ 31.8 µM)	20.6	–	1.55
